Measurements as given in PubChem BioAssay AID504382 (The Scripps Research Institute Molecular Screening Center, 2011).
The whole screen tested about 2,500 compounds, of which about 460 (18%) were called active. Only a sample is shown. Unmarked numbers belong to inactive results.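 The calls were made as follows: active = mean activation above a cutoff of low control average plus 3 SD from the earlier screen (cut at about 12% in these data); inactive = the rest.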

assay: compound fluorescence interference without thin filaments, confirmation, artefact control for cardiac RTF calcium sensitizer project, biochemical (AID 504382); conditions: IANBD fluorescence interference counterscreen, buffer, EC20 Ca2+; at 7.2 µM; stronger effect = higher value; scaled: EC20 calcium 0, EC100 calcium 100
Summary of the method: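 Medium: MOPS/KCl/MgCl2/EGTA/NTA/DTT buffer, pH 7.2 | Reagent: EC20 calcium, 0.472 mM | Compound dosing: 7.2 µM single dose | Times: 15 min compound exposure at 25 °C | Signal: Fluorescence, 480/540 nm | Measure: Interference relative to controls | Repeats: Triplicate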

| Structure (SMILES) | fluorescence artifact activation |
| --- | --- |
| Cc1ccc(S(=O)(=O)NCCCCCC(=O)Nc2ccccc2C)cc1 | 8.11% |
| CCCCCCN1C=CC(=C/C=C(\C#N)C(=O)OCC)C=C1 | 168% (active) |
| Cc1ccc2c(CN3CCCc4ccccc43)cc(=O)oc2c1C | -0.04% |
| COc1ccc(C2=NN(C(=O)COC(=O)c3ccc(NC(=O)CC#N)cc3)C(c3ccco3)C2)cc1 (configuration not stated) | 2.58% |
| COc1ccccc1N1CCN(c2ccc([N+](=O)[O-])cc2Cl)CC1 | 18.9% (active) |
| COc1ccc(C2=NN(C(=O)CSc3ncccn3)C(c3ccc(C)cc3)C2)cc1 (configuration not stated) | 202% (active) |
| Cc1ccc(CNC(=O)c2ccc(S(=O)(=O)N3CCCCC3)cc2)cc1 | -0.06% |
| COc1ccc(-c2cc3ncc(-c4ccccc4)c(N)n3n2)cc1 | 1.7% |
| CCN1/C(=C\C=C(C(C)=O)C(C)=O)Sc2ccccc21 | 0.42% |
| c1ccc(-c2cn3nc4c(nc3n2)CCCC4)cc1 | 19.1% (active) |
| CCC1Oc2ccc(C)cc2N(CC(=O)NCc2cccs2)C1=O (configuration not stated) | -0.08% |
| CN(C)NC(=O)c1ccc([N+](=O)[O-])s1 | 7.24% |
| O=C(NN1C(=O)/C(=C/c2ccc(O)cc2)SC1=S)c1cccc(O)c1 | 0.01% |
| O=C(CNCc1cccs1)Nc1cc(S(=O)(=O)N2CCCC2)ccc1Cl | 4.18% |
| O=C(Nc1ccccc1)OC1CCC2CC1CCC2OC(=O)Nc1ccccc1 (configuration not stated) | -0.01% |
| CCOc1ccc2ccccc2c1CNCCN1CCOCC1 | 9.02% |
| CCCn1c(CN2CCN(C(=O)OCC)CC2)nc2cc(NC(=O)CC)ccc21 | 0.01% |
| Cc1cccc(N2C(=O)c3cccc4c(N)ccc(c34)C2=O)c1 | 0.02% |
| COc1ccc(/C=C2\Oc3cc(OCC(=O)N4CCC[C@H]4CO)ccc3C2=O)c(OC)c1 | 0.23% |
| Cc1cccc(OCc2nn[nH]n2)c1C | 1.02% |
| CCOc1ccc(NC(=O)COC(=O)CCN2C(=O)C3CC=CCC3C2=O)cc1OCC (configuration not stated) | 0.5% |
| CN(C)c1ccc(NC2=C([N+](=O)[O-])CS(=O)(=O)C2)cc1 | 3.15% |
| O=[n+]1c2c(n([O-])c3ccccc31)CCC2 | 8.78% |
| CCCN1C(=O)/C(=C/c2ccc(N3CCOCC3)cc2)NC1=S | 131% (active) |
| O=C1CCN2C=Nc3cccc4ccc1c2c34 | -0.03% |

| Structure (SMILES) | fluorescence artifact activation |
| --- | --- |
| CCC(CC)c1nc(C#N)c(NC(C)c2ccccc2)o1 (configuration not stated) | 0% |
| Cc1ccc(-c2ccc(CO)o2)cc1N | 28.2% (active) |
| O=C(O)c1ccccc1CSc1nnnn1-c1ccccc1 | 13.5% (active) |
| O=C(O)c1cccc(-c2ccc(/C=N/Nc3ccc([N+](=O)[O-])cc3)o2)c1 | 1.4% |
| Cc1ccc(Cn2cc(CCC(=O)O)c3ccccc32)cc1 | 2.34% |
| Cn1ncc(Cl)c1C(=O)Nc1cccc(Cl)c1 | 0.09% |
| COc1ccc(OC)c(NC(=O)c2cc(S(=O)(=O)N(C)C)ccc2N2CCCC2)c1 | 0.05% |
| CCc1cc(=O)n2c([nH]c3ccccc32)c1C#N | 0.24% |
| O=C(CC1CCCC1)N1CCN(S(=O)(=O)c2ccccc2)CC1 | 0.13% |
| CC(=O)c1cccc(NC(=S)NC2CCCCC2)c1 | 0.08% |
| O=C(O)CSc1nc2ccccc2nc1Cc1ccccc1F | 163% (active) |
| COc1cccc(C2C(C#N)=C(N)Oc3cc(C)oc(=O)c32)c1OC (configuration not stated) | 6.53% |
| O=C(O)CCNc1cc(N2CCN(C(=O)c3ccco3)CC2)c2noc3c2c1C(=O)c1ccccc1-3 | -0.01% |
| Cc1ccc(OCc2ccc(C(=O)O)o2)cc1C | -0.09% |
| Cc1cccc(CSc2ccc(-c3ccco3)nn2)c1 | 0.5% |
| COCCCn1c(=O)/c(=C\c2ccccc2OC(C)C)s/c1=C(/C#N)C(=O)Nc1ccc(C(=O)O)cc1 | 0.05% |
| C/C(=N\NC(=O)c1ccccc1)c1ccc(NC(=O)c2cccs2)cc1 | 0.85% |
| CCN(CC)c1ccc(/C=c2\sc3nc4ccccc4n3c2=O)c(O)c1 | 3.44% |
| O=C1NCCCCC1NS(=O)(=O)c1cccc(C(F)(F)F)c1 (configuration not stated) | 0.33% |
| CC(=O)Oc1ccc2c(c1)Oc1cc(OC(C)=O)ccc1C21OC(=O)c2ccccc21 | 13.6% (active) |
| CCn1c(O)c(/C=N/N=C/c2ccccc2)c2ccc(C3=NNC(=O)CC3)cc21 | 0.02% |
| COc1ccc(S(=O)(=O)N(CC(C)C)C2CCS(=O)(=O)C2)cc1OC (configuration not stated) | 2.69% |
| CCCCCCC(=O)N/N=C/c1ccco1 | 0.06% |
| CCN(CC)c1ccc(/C=C(/C#N)C(=O)NC(C)C)o1 | 0.06% |
| O=C(CSCc1c(F)cccc1Cl)Nc1ccccc1C(=O)N1CCOCC1 | 2.06% |

| Structure (SMILES) | fluorescence artifact activation |
| --- | --- |
| O=C(N/N=C/c1cc(Cl)cc(Cl)c1O)c1ccncc1 | 2.37% |
| Cc1ccc(C(=O)NNC(=O)CSc2nnc(-c3ccncc3)n2-c2ccc(C)cc2)cc1 | 0.09% |
| CC(=O)NC(Cc1ccc(F)c(F)c1)C(=O)NC1CCN(S(=O)(=O)c2ccc(C)cc2)CC1 (configuration not stated) | -0.07% |
| O=S(=O)(/C=C/c1ccccc1)N1CCc2ccccc2C1 | 0.07% |
| O=C(Cn1c(=O)oc2cc(S(=O)(=O)N3CCCC3)ccc21)N1CCc2ccccc2C1 | 0.09% |
| COc1ccccc1NS(=O)(=O)c1ccccc1C#N | -0.04% |
| CCCOc1ccc(C2C(C(=O)/C=C/c3ccco3)=C(O)C(=O)N2CCN2CCOCC2)cc1OC (configuration not stated) | 9.14% |
| C=CCOc1ccc(C2C(C(=O)c3cccs3)=C(O)C(=O)N2c2nnc(C)s2)cc1 (configuration not stated) | 0.1% |
| Cc1ccccc1NC(=S)Nc1ccc(Br)cc1 | -0.08% |
| CC(C)CCN1C(=O)c2cccc3c(N)ccc(c23)C1=O | 1.45% |
| CCCC1C(c2ccccc2)C(C#N)(C#N)C2(C#N)CC1(N)NC2=O (configuration not stated) | 0.01% |
| COC(=O)[C@@H]1C[C@@]2(O)[C@H](O)[C@H](O)[C@H](O)C[C@H]2N1C/C=C/c1ccccc1 | 2.09% |
| COc1cccc(C(=O)Nc2cc(C(=O)NCc3ccc(C)cc3)ccc2N2CCC3(CC2)CC(c2cccc(Br)c2)=NO3)c1 | -0.03% |
| COc1ccc(CCNC(=O)COC(=O)c2cc(=O)[nH]c3ccccc23)cc1 | 15.4% (active) |
| CCN(CC)c1ccc(C=C2SC(=S)NC2=O)cc1 | 19.1% (active) |
| CCN(CC)S(=O)(=O)c1ccc2[nH]c(=O)[nH]c2c1 | 0.38% |
| CC(C)(C)NCc1cc(Cl)ccc1OCc1cccs1 | 13.9% (active) |
| N#C/C(=C/c1ccc(N2CCCCC2)o1)C(=O)Nc1ccc(Cl)cc1 | 36.7% (active) |
| COC(=O)c1ccc(CSc2nnc(NCc3ccccc3)s2)o1 | 4.53% |
| O=C(O)c1cc(NCc2ccc(F)cc2)ccc1N1CCOCC1 | 18.7% (active) |
| COc1ccc(O)c(/C=N/c2nc3ccccc3n2C)c1 | 0.05% |
| Fc1ccc(-c2[nH]ncc2CN(CC2CCC2)CC2CCCO2)c(F)c1 (configuration not stated) | 8.43% |
| Cn1c(CCNC(=O)c2ccco2)nc2ccccc21 | 350% (active) |
| C[C@H](CO)N1C[C@H](C)[C@@H](CN(C)C(=O)Nc2ccccc2)Oc2ccc(NC(=O)Nc3ccc4c(c3)OCO4)cc2C1=O | -0.07% |
| O=C(CN1CCN(c2ccccc2F)CC1)NCc1ccc(Cl)cc1 | 0.16% |

| Structure (SMILES) | fluorescence artifact activation |
| --- | --- |
| C=CC[C@@H](CC(=O)N(CCO)Cc1ccccc1)C(=O)N[C@@H](COC(=O)[C@@H](CC=C)Cc1ccc(F)cc1)Cc1ccccc1 | 0.09% |
| CCOC(=O)c1cccc(NC(=O)CSc2nc(N)cc(N)n2)c1 | -0.04% |
| CC(C)(C)c1ccc(C(=O)NC(=S)Nc2ccc(N3CCOCC3)cc2)cc1 | 0.09% |
| O=S(=O)(c1ccccc1Cl)N1CCC(Cc2ccccc2)CC1 | 0.09% |
| CC(=O)C1=C(C)N(CC2CC2)C(=O)N[C@H]1c1ccc(Br)cc1 | 36.6% (active) |
| Cc1cc(NC(=O)/C(C#N)=C/c2ccc(-c3ccc(SC(F)F)cc3)o2)n(-c2ccccc2)n1 | 291% (active) |
| O=C1NCCN1c1ncc([N+](=O)[O-])s1 | 4.21% |
| O=C(NC1CCCCC1)c1cccc2c1C(=O)c1ccc(N3CCCC3)cc1S2(=O)=O | 23.8% (active) |
| O=C(c1ccc([N+](=O)[O-])cc1[N+](=O)[O-])n1cnc2ccccc21 | -0.09% |
| COc1cc(NC(=O)C2CCCCN2)ccc1OCC(C)C (configuration not stated) | 2.06% |
| O=C(Nc1ccc(Cl)cn1)C1CCN(S(=O)(=O)c2cccs2)CC1 | 74.6% (active) |
| COc1cc(/C=C(\C#N)c2nc3ccccc3o2)ccc1O | 0.62% |
| Cc1cc2nc3c(=O)[nH]c(=S)[nH]c3nc2cc1NC(=O)C(F)(F)F | 5.96% |
| CN1CC=C2C(C#N)=C(N)C(C#N)(C#N)[C@H](c3ccoc3)[C@H]2C1 | 8.68% |
| O=C1c2ccsc2SCCN1Cc1ccc(F)cc1 | 7.58% |
| O=C(Nc1nccs1)C1CCN(S(=O)(=O)c2ccccc2)CC1 | 461% (active) |
| CCNC(=S)NNC(=O)CCn1cc(C)cn1 | -0.01% |
| C=CCn1cc(/C=C/c2cc[n+](C)cc2)c2ccccc21 | 0.14% |
| COc1ccc2[nH]c(C)c(CCN(Cc3cccs3)C(=S)Nc3ccc(F)cc3)c2c1 | 1.01% |
| C#CC[N+](C)(C)CCCCCCCCCC | 13.8% (active) |
| Cc1ccc(/C=C2/SC(=O)NC2=S)o1 | 6.76% |
| Cn1c(=O)c2cc(NCc3ccccc3)nnc2n(C)c1=O | 0.34% |
